Values belong to the compound of their own block, whether it stands above or below them.
Experiments:
[1] = tested on: Hsp90 client proteins Her2, Raf-1, and Akt; experiment: Western blot analysis of Hsp90 client protein degradation in MCF-7 cells; type: cell-based, human; settings: for IC50: Homo sapiens, MCF7, 24 h, read-out: Hsp90 client protein degradation IC50s; for degradation of Hsp90 client proteins (Her2, Raf-1, Akt) / effect on actin (non Hsp90-dependent protein): MCF-7 cells, 24 h, western blot
Outline: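 MCF-7 cells were seeded at 1×10^6 per dish and left to attach overnight. Test compound was added at varying concentrations and incubated 24 h at 37 °C, 5% CO2. Cells were then harvested and client protein levels analysed by western blot using a previously reported method.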

[2] = tested on: Hsp90; type: biochemical, rabbit
[3] = tested on: MCF-7 cells; experiment: Anti-proliferation assay; type: cell-based, human
Outline: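 MCF-7 cells were grown in 1:1 DMEM:Ham's F-12 with non-essential amino acids, 2 mM L-glutamine, penicillin/streptomycin and 10% FBS, at 37 °C and 5% CO2. They were seeded at 2000/well and left to attach overnight. Test compound was added at varying concentrations in DMSO (1% final) for 72 hr. Viable cells were measured by MTS/PMS and normalised to 1% DMSO wells as 100% proliferation.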

[4] = tested on: Her2; experiment: Her2 ELISA in SKBr3 cells; type: cell-based, human; settings: for fold decrease in Her2 degradative activity for meta substituents: meta chloro or methoxy substituent on the benzamide
Outline: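 SKBr3 cells were grown as for the proliferation assay, seeded at 3000/well, attached overnight, then given test compound at varying concentrations for 24 hr. Cells were washed with ice-cold PBS/1% Tween and fixed in -20 °C methanol (10 min, 4 °C), then blocked 1 hr in 5% BSA/PBST at rt. Rabbit anti-Her2 (1:500) went on overnight at 4 °C, then HRP anti-rabbit IgG (1:1000) for 2 hr at rt. Read-out was chemiluminescence on a luminometer.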

[5] = tested on: Hsp90; settings: assay validation; cited from earlier work

IC50 [1]: 10 to 20 µM
Compound: CC(=O)NC1=C(c2ccc(Cl)cc2)C(=O)c2ccccc2C1=O [Compound 3g]
degradation of Hsp90 client proteins (Her2, Raf-1, Akt) [1]: induced the degradation of these client proteins in a concentration-dependent manner
effect on actin (non Hsp90-dependent protein) [1]: no similar effects on actin

inhibition of luciferase refolding (in words) [2]: unable to inhibit luciferase refolding
Compound: COc1ccc(C2=C(NC(=O)c3ccc(OC)c(-c4cccc(OC)c4)c3)C(=O)c3ccccc3C2=O)cc1 [Compound 11, 3’,6-dimethoxy-N-(3-(4-methoxyphenyl)-1,4-dioxo-1,4-dihydronaphthalen-2-yl)biphenyl-3-carboxamide]

inhibition of luciferase refolding (in words) [2]: low micromolar activity
IC50 ([3]; Homo sapiens, MCF7, read-out: anti-proliferative activity IC50): 1.7 to 3 µM
IC50 [1]: 10 to 20 µM
Compound: COc1cccc(-c2cc(C(=O)NC3=C(Cl)C(=O)c4ccccc4C3=O)ccc2OC)c1 [Compound 12]
degradation of Hsp90 client proteins (Her2, Raf-1, Akt) [1]: induced the degradation of these client proteins in a concentration-dependent manner
effect on actin (non Hsp90-dependent protein) [1]: no similar effects on actin

IC50 [1]: 5 to 10 µM
Compound: COc1ccc(C2=C(NC(=O)c3ccccc3Cl)C(=O)c3ccccc3C2=O)cc1 [Compound 13a]
degradation of Hsp90 client proteins (Her2, Raf-1, Akt) [1]: induced the degradation of these client proteins in a concentration-dependent manner
effect on actin (non Hsp90-dependent protein) [1]: no similar effects on actin

Compound: COc1ccc(C2=C(NC(=O)c3cccc(Cl)c3)C(=O)c3ccccc3C2=O)cc1 [Compound 13b]
fold decrease in Her2 degradative activity for meta substituents [4]: 6 fold

Compound: COc1ccc(C2=C(NC(=O)c3cccc(OC)c3)C(=O)c3ccccc3C2=O)cc1 [Compound 13e]
fold decrease in Her2 degradative activity for meta substituents [4]: 15 fold

Compound: COc1ccc(C2=C(NC(=O)c3cccc4ccccc34)C(=O)c3ccccc3C2=O)cc1 [Compound 13g]
fold decrease in Her2 activity compared to the corresponding benzamide (4d) ([4]; vs 4d): 3 fold

Compound: COc1ccc(C2=C(NC(=O)c3ccc4ccccc4c3)C(=O)c3ccccc3C2=O)cc1 [Compound 13h]
Her2 degradative activity (in words) [4]: complete loss of Her2 degradative activity

inhibition of luciferase refolding (in words) [2]: low micromolar activity
Compound: COc1ccc(C2=C(NC(=O)C3CCCCC3)C(=O)c3ccccc3C2=O)cc1 [Compound 13i]

Compound: CC(=O)C1=C(c2ccccc2)C(=O)c2ccccc2C1=O [HTS1]
fold greater anti-proliferative activity against MCF-7 cells compared to SKBr3 cells ([3]; MCF-7 vs SKBr3): 4 fold

Compound: CO[C@@H]1[C@@H](OC(N)=O)[C@@H](O)[C@H](Oc2ccc3c(O)c(NC(=O)c4ccc(O)c(CC=C(C)C)c4)c(=O)oc3c2C)OC1(C)C [novobiocin]
reduction of luciferase renaturation by known Hsp90 inhibitors [5]: significantly reduce the renaturation of luciferase
